The values below come from ChEMBL document CHEMBL4396890, “Synthesis, Biological Evaluation, Structure-Activity Relationship, and Mechanism of Action Studies of Quinoline-Metronidazole Derivatives Against Experimental Visceral Leishmaniasis” (J Med Chem, 2019).

The test system of experiment [1] is Leishmania donovani. The experiment can be described thus: Antileishmanial activity against Leishmania donovani MHOM/IN/80/Dd8 amastigotes harboring luciferase reporter gene infected in mouse J774 cells assessed as stimulation of host immunity by measuring change in IL10 level at 50 uM after 48 hrs by ELISA. It is filed as functional, organism-based. Summed up:
(§1)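 Infected J774 macrophages (24 h infection) were treated with 50 μM compound for 48 h. Culture supernatants were assayed by ELISA for TNF-α and IL-12 (Th1) and for TGF-β and IL-10 (Th2), compared with infected untreated cells.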

Experiment [2] relates to Leishmania donovani. Put plainly: Induction of nitric oxide generation in Leishmania donovani MHOM/IN/80/Dd8 promastigotes assessed as increase in fluorescence at 50 uM measured after 12 hrs by DAF-2DA dye-based flow cytometry relative to control. It is filed as functional. Summed up: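 Log-phase promastigotes exposed to 50 μM for 6–18 h, vehicle control 0.1% DMSO, then labelled with 40 μM DAF-2DA. Fluorescence (GMFC) read by flow cytometry and expressed as fold change over vehicle. At least 3 independent experiments in duplicate.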
For orientation: In flow cytometry, cells or beads pass a laser one at a time.

The subject of experiment [3] is Leishmania donovani. Put plainly: Induction of mitochondrial membrane disruption in Leishmania donovani MHOM/IN/80/Dd8 promastigotes assessed as increase in cytochrome c release from mitochondria to cytosol at 50 uM measured after 6 to 48 hrs by immunoblot analysis. It is filed as functional, organism-based. In a few lines:
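Promastigotes were treated with 50 μM compound for 6−48 h, or 0.1% DMSO for 48 h. Mitochondrial and cytosolic fractions were immunoblotted for cytochrome c, with COX-IV and β-tubulin as fraction loading controls.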
On the technique in general: Immunoblotting shows a protein as a band on a membrane.

Experiment [4] concerns Leishmania donovani. The experiment can be described thus: Antileishmanial activity against Leishmania donovani MHOM/IN/80/Dd8 amastigotes harboring luciferase reporter gene infected in mouse J774 cells assessed as stimulation of host immunity by measuring change in TGFbeta level at 50 uM after 48 hrs by ELISA. Type of experiment: functional, organism-based. In a few lines:
as §1
For orientation: A reporter such as luciferase makes a cellular process visible.

The subject of experiment [5] is Leishmania donovani. Put plainly: Antileishmanial activity against Leishmania donovani MHOM/IN/80/Dd8 promastigotes infected in BALB/c mouse assessed as reduction in parasite load in spleen at 25 mg/kg, ip administered once daily for 5 days measured 7 days post dose by giemsa staining-based assay relative to control. Type of experiment: functional. On the set-up: scale not given: the % may be the effect or the level left. In a few lines: (§2)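 Hamster-passaged strain was transformed to promastigotes. Stationary-phase cells (2 × 10^7 in 0.2 mL PBS) were injected into the tail vein of BALB/c mice. From day 15 post-infection, mice received compound ip in 8% DMSO in PBS for 5 consecutive days, 5 mice per group. Mice were killed day 7 post-treatment. Liver and spleen burden was read from Giemsa-stained stamp smears as LDU.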

In experiment [6] the test system is Leishmania donovani. Put plainly: Induction of apoptosis in Leishmania donovani MHOM/IN/80/Dd8 promastigotes assessed as increase in meta-caspase activity at 50 uM using BOC-GRR-AMC as substrate preincubated for 1 hr followed by substrate addition and measured after 2 hrs in presence of meta-caspase inhibitor antipain by fluorometric assay. It is filed as functional, organism-based. In a few lines:
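Log-phase promastigotes were pretreated for 1 h with antipain (1 μM) or zVAD-fmk (100 μM), then exposed to 50 μM compound or 0.1% DMSO. Metacaspase activity in lysates was read with fluorogenic BOC-GRR-AMC and expressed as RFU per mg protein.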

The subject of experiment [7] is Leishmania donovani. The experiment can be described thus: Induction of mitochondrial potential loss in Leishmania donovani MHOM/IN/80/Dd8 promastigotes assessed as shift in red to green fluorescence at 50 uM after 6 hrs by JC1 dye-based flow cytometry (reference value: 7.37%). Type of experiment: functional. Summed up: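 Exponential-phase promastigotes were incubated with 50 μM compound for 6−48 h, or 0.1% DMSO vehicle. CCCP (50 μM) served as positive control. After JC-1 staining, the red-to-green fluorescence shift was measured by flow cytometry.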

Experiment [8] deals with Leishmania donovani. The experiment can be described thus: Induction of reactive oxygen species generation in Leishmania donovani MHOM/IN/80/Dd8 promastigotes at 50 uM measured after 24 hrs by H2DCFDA probe-based flow cytometry (reference value: 7%). Type of experiment: functional.
In experiment [9] the test system is Leishmania donovani. Put plainly: Antileishmanial activity against Leishmania donovani MHOM/IN/80/Dd8 promastigotes infected in BALB/c mouse assessed as reduction in parasite load in spleen at 100 mg/kg, ip administered once daily for 5 days measured 7 days post dose by giemsa staining-based assay relative to control. Type of experiment: functional. On the set-up: scale not given: the % may be the effect or the level left. In a few lines: as §2

Activity calls are given as the source filed them. The rule behind the calls is not given here.

As for `Cc1cc(-c2ccc(OCCn3c([N+](=O)[O-])cnc3C)cc2)nc2ccccc12`, the result in the experiment with Leishmania donovani [1] and in the experiment on Leishmania donovani [4] was inactive. In addition, the “fold change (FC)” value in the experiment on Leishmania donovani [2] worked out at 3.6. For the same molecule, in the experiment on Leishmania donovani [3], the result was Active. In addition, the Activity in the experiment with Leishmania donovani [5] was >62%; in the experiment with Leishmania donovani [7], 23.15%; with Leishmania donovani [8] it was 41.41%; in the experiment with Leishmania donovani [9], 81.7%. The inhibition entry in the experiment on Leishmania donovani [6] was “inactive”.
